Fh CTSL1 inh: Fasciola hepatica cathepsin L1 inhibitors, primary screen, counter-screen for PFM18AAP inhibitor project, biochemical, QFRET, fluorogenic peptide substrate. AID 1906, 2009. recombinant F. hepatica cathepsin L1, Z-Leu-Arg-MCA fluorescence. inhibition, % at 5.96 µM. 0.49% of 300,000 active;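 active = inhibition above the mean of all tested compounds plus 3 SD, set per screening campaign, cut at about 17% in these data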
VIM-2 inh: VIM-2 metallo-beta-lactamase inhibitors, primary screen, biochemical, epi-absorbance readout, Pseudomonas aeruginosa enzyme; 0.89% of 290,000 active; inhibition, % at 5.6 µM; AID 1527, 2009; purified VIM-2, nitrocefin hydrolysis, epi-absorbance fluorescence;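 active = inhibition above the mean of all tested compounds plus 3 SD, cutoff set per screening run, cut at about 7.5% in these data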;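 also: red hydrolysis product quenches plate fluorescence so inhibitors raise well fluorescence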
IMP-1 inh: IMP-1 metallo-beta-lactamase inhibitors, primary screen, biochemical, epi-absorbance readout, Pseudomonas aeruginosa enzyme. AID 1556, 2009. purified IMP-1, nitrocefin hydrolysis, epi-absorbance fluorescence. 0.45% of 290,000 active. metallo-beta-lactamase IMP-1 (Pseudomonas aeruginosa). inhibition, % at 5.6 µM;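 active = inhibition above the mean plus 3 SD of all compounds in the same screening run, cut at about 4.5% in these data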
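System: purified IMP-1 / Input: IMP-1 dispensed at 0.2 nM / Medium: 50 mM HEPES pH 7.1, 50 µM ZnSO4, 0.05% Brij 35 / Timing: 15 min enzyme–compound preincubation, then 25 min nitrocefin reaction, 25 °C / Technique: plate fluorescence quenching by hydrolysis product, ex 480/em 530 nm / Repeats: singlicate testing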
PfM18AAP inh: PfM18AAP inhibitors, malaria aminopeptidase, primary screen, biochemical, QFRET, recombinant enzyme | AID 1822, 2009 | inhibition, % at 7.35 µM | M18 aspartyl aminopeptidase (Plasmodium falciparum 3D7) | 1.2% of 290,000 active | H-Glu-NHMec fluorogenic cleavage;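 active = inhibition above the campaign mean inhibition over all tested compounds plus 3 SD, cut at about 28% in these data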
Large screens that a line does not name were inactive. Compounds with a hit are over-represented: about 2.7% of the library has one in this group of screens.

O=C(Nc1ncn[nH]1)c1ccc(S(=O)(=O)N2CCOCC2)cc1	none
CCCc1ccc(OCC(=O)NNC(=O)c2cccnc2)cc1	none
O=C(NCCN1CCOCC1)/C(=C\c1ccccc1Cl)NC(=O)c1ccccc1	Fh CTSL1 inh 18.8
Oc1c(CN2CCOCC2)cc(COCc2ccccc2)c2cccnc12	VIM-2 inh 7.7
O=C(COc1ccc2c3c(c(=O)oc2c1)CCC3)N1CCN(c2ccccc2)CC1	VIM-2 inh 11
COC(=O)c1c(-c2ccccc2)nn(-c2ccccc2)c1C(=O)OC	none
CCOC(=O)c1cnc2c(ccc3ccccc32)c1NCCN(C)C	VIM-2 inh 12
Cc1ccc2nc3c(cc(C(=O)NC4CCCCC4)c(=N)n3C3CCCCC3)c(=O)n2c1	none
Oc1ccc(/C=N/NC(=S)Nc2cccnc2)cc1	PfM18AAP inh 31
COc1ccc(OC)c(/C=N\Nc2nccs2)c1	none (no result: VIM-2 inh, IMP-1 inh, PfM18AAP inh)
Cc1cc(C#N)c(C)n1-c1cc(S(=O)(=O)N2CCOCC2)ccc1N1CCCC1	none
COc1ccc(NC(=O)CCC(=O)c2cccs2)cc1S(=O)(=O)Nc1ccccc1Cl	IMP-1 inh 5.2
CC(C)CC(=O)NNC(=S)Nc1ccc(S(N)(=O)=O)cc1	PfM18AAP inh 29.3
O=C(Cc1c(Cl)cccc1Cl)NCCc1ccc(Cl)cc1	none
NCC(O)CN1CCN(Cc2ccccc2)CC1 (stereo not given)	none
Cc1cc(C)nc(NC(=O)CN2C(=O)c3ccccc3S2(=O)=O)n1	none (no result: VIM-2 inh, IMP-1 inh, PfM18AAP inh)
Cc1ccc2nc(N(CCN(C)C)C(=O)c3cc(Cl)sc3Cl)sc2c1	none
COc1ccc([C@@H]2[C@@H]3C(=O)N(C(C)(C)C)C(=O)[C@@H]3[C@]3(Cc4ccc(Cl)cc4)C(=O)N(c4cccc(C)c4)C(=O)N23)cc1	none
COc1cc(/C=N/NC(=O)C(N)=O)ccc1OCC(=O)N1C(C)CCCC1C (stereo not given)	none
Cc1nc2ccccc2nc1OCc1ccc([N+](=O)[O-])cc1	none
CC1(C)CC(=O)c2cnc(NCC3CCCO3)nc2C1 (stereo not given)	IMP-1 inh 6.0
Cc1[nH]c(=S)c(C#N)c(C)c1C(=O)Nc1ccccc1	none
COc1cc(C2C(C(C)=O)=C(O)C(=O)N2CCN2CCOCC2)ccc1O (stereo not given)	none
O=C(CO/N=C/c1ccccc1O)N1CCc2ccccc21	none
CC1CCN(S(=O)(=O)c2cccc(S(=O)(=O)N3CCOCC3)c2)CC1	IMP-1 inh 5.4
C=CCn1c(=N)c(C(=O)NCCCOC)cc2c(=O)n3cc(C)ccc3nc21	VIM-2 inh 11.4
CNc1nc(OC)nc(N(C#N)CN2C(=O)c3ccccc3S2(=O)=O)n1	IMP-1 inh 9.4
COc1ccccc1CNC(=O)N1CCN(S(=O)(=O)c2ccccc2)CC1	none
CCc1ccccc1NC(=O)Cn1nc(C(F)(F)F)cc1C1CC1	none
Cc1n[nH]c(=S)n1-c1ccccc1	VIM-2 inh 10
CCn1c(SCC(=O)N2CCOCC2)nc2c([nH]c3ccccc32)c1=O	VIM-2 inh 8.0
COc1cccc(C2/C(=C(/O)c3ccccc3)C(=O)C(=O)N2Cc2ccco2)c1 (stereo not given)	none
COC(Cn1c(-c2cccc(S(=O)(=O)N(C)C)c2)n[nH]c1=S)OC	PfM18AAP inh 31
CC1=NN(S(=O)(=O)c2ccc(Cl)cc2Cl)C(=O)c2ccccc2O1	Fh CTSL1 inh 56
Oc1ccc(/C=N/Nc2nc(-c3cccnc3)nc3ccccc23)c(O)c1	PfM18AAP inh 29.8
COC1=C(Nc2ccccc2OC)C(=O)c2ccccc2C1=O	VIM-2 inh 10.0
CCOC(=O)N1CCC(NC(=O)Cn2ncc3c2-c2cc(C)ccc2OC3)CC1	none
Cc1cc(Cl)c2oc(C(=O)N3CCN(c4ccncc4)CC3)c(C)c2c1	VIM-2 inh 7.8
C=C1SC(Nc2c(C)cc(C)cc2C)=NC12CCCCC2	none
CC(C)=NNc1nc(-c2ccc(N3C(=O)CCC3=O)cc2)cs1	PfM18AAP inh 28
O=C(N/N=C/c1cc(Cl)cc([N+](=O)[O-])c1O)c1ccccc1NS(=O)(=O)c1cccs1	none
CCn1c(C)nc2cc(C(=O)NNC(=O)Nc3ccc(Cl)cc3)ccc21	none
O=C(c1cc2ccccc2oc1=O)N(Cc1ccc2c(c1)OCO2)Cc1ccco1	IMP-1 inh 6.5
Cc1ccc(S(=O)(=O)NC(=O)c2ccc(-c3ccc(C)c4ccccc34)o2)cc1	IMP-1 inh 4.7
COc1ccc(-n2cc(CNCc3cnc4ccccn34)c(-c3cccc(F)c3)n2)cc1	none
CCOC(=O)/C(C#N)=C1\C(=O)N(Cc2ccccc2)c2ccccc21	none
Cc1noc(NS(=O)(=O)c2ccc(NC(=O)CC34CC5CC(CC(Br)(C5)C3)C4)cc2)c1C	Fh CTSL1 inh 19.7
O=c1cc(CSc2nnnn2-c2ccccc2)nc(Nc2ccc(F)cc2)[nH]1	VIM-2 inh 10.0
Cc1cc(=O)oc2cc(OC(=O)C3CCN(C(=O)c4ccc(F)cc4)CC3)ccc12	none (no result: VIM-2 inh, IMP-1 inh, PfM18AAP inh)
COC(=O)c1sccc1NC(=O)c1c(F)c(F)c(F)c(F)c1F	none (no result: VIM-2 inh, IMP-1 inh, PfM18AAP inh)
COc1ccc(N2C(=O)C(C)(C)C2c2c(O)ccc3ccccc23)cc1 (stereo not given)	Fh CTSL1 inh 17
O=C(CNC(=O)C1CCCCC1)OCc1cc(=O)oc2ccc3ccccc3c12	Fh CTSL1 inh 28.9
C=C(C)CN(CC)C(=O)CN1C(=O)NC(C)(c2ccc3ccccc3c2)C1=O (stereo not given)	none
CCOC(=O)C1(C)C=C(Nc2ccc(O)cc2)C(=O)N1c1ccc(O)cc1 (stereo not given)	PfM18AAP inh 34
Cc1sc(N)c(C(=O)c2ccccc2)c1C	PfM18AAP inh 32
CCN(CC)S(=O)(=O)c1cccc(NC(=O)COC(=O)CNC(=O)c2cccc(F)c2)c1	Fh CTSL1 inh 18.0
CC(C)C(CCNCc1ccccn1)c1ccc(Cl)cc1 (stereo not given)	none
COc1ccc(NC(=O)CN(C)C(=O)CNC(=O)c2ccc(C)s2)cc1	none (no result: VIM-2 inh, IMP-1 inh, PfM18AAP inh)
COc1ccc(Cl)cc1NC(=S)NNC(=O)CC(C)C	Fh CTSL1 inh 26.6
Cc1c(Cc2ccccc2)sc(N)c1C(N)=O	PfM18AAP inh 42
O=c1nccc(N/N=C/c2ccccc2O)[nH]1	PfM18AAP inh 29 (no result: Fh CTSL1 inh)
COc1ccc(/C=N/n2c(SC)nnc2-c2ccccc2)cc1C	none
CCNC(=O)NC(=O)C(C)N1C(=O)NC(c2ccccc2)(c2ccccc2)C1=O (stereo not given)	none
O=C(NNc1ncnc2sccc12)c1ccc(Cl)cc1	PfM18AAP inh 28
CCOC(=O)C1CCCN(C2=NC(=O)/C(=C/c3ccc(OC)cc3OC)S2)C1 (stereo not given)	PfM18AAP inh 28 (no result: Fh CTSL1 inh)
O=S(=O)(N/N=C/c1cn(Cc2ccccc2)c2ccccc12)c1ccccc1	none

Bioassay records (PubChem)
